From ChEMBL document CHEMBL4118152, “Discovery of Potent and Selective Periphery-Restricted Quinazoline Inhibitors of the Cyclic Nucleotide Phosphodiesterase PDE1” (J Med Chem, 2018)

How the values were obtained:
[1] = target: Dual specificity calcium/calmodulin-dependent 3',5'-cyclic nucleotide phosphodiesterase 1C (Homo sapiens, UniProt Q14123); experiment: Inhibition of full length recombinant human PDE1C using 3',5'-[3H]cAMP as substrate after 30 mins by scintillation proximity assay
Method in brief: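 Human recombinant enzymes; substrate held below 1/3 of Km. IC50 reported as mean ± SEM of at least 3 determinations.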

[2] = Fraction unbound in Wistar Hannover rat brain at 1 mg/kg, sc measured at 4 hrs post dose by LC-MS/MS analysis; format: ADME, organism-based; conditions: in vivo, BLD = below limit of detection
[3] = target: High affinity cAMP-specific and IBMX-insensitive 3',5'-cyclic phosphodiesterase 8B (Homo sapiens, UniProt O95263); experiment: Inhibition of full length recombinant human PDE8B using 3',5'-[3H]cAMP as substrate after 30 mins by scintillation proximity assay
Method in brief: (§1)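 Enzymes were human except PDE6A, which was bovine. Each was assayed with cAMP or cGMP substrate, as appropriate to the enzyme, at concentrations below 1/3 of Km. IC50 values are mean ± SEM from n = 3 or more.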

[4] = Fraction unbound in Wistar Hannover rat plasma at 1 mg/kg, sc measured at 0.5 to 4 hrs post dose by LC-MS/MS analysis; format: ADME, organism-based
[5] = target: Adenosine A2 receptor (Homo sapiens) (UniProt P29275+P29274); experiment: Inhibition of human adenosine A2 receptor at 10 uM relative to control; format: protein assay
Homo sapiens = species: Homo sapiens; experiment: Selectivity ratio of IC50 for full length recombinant human PDE3A1 to IC50 for full length recombinant human PDE1B1
Method in brief: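 IC50s were measured against recombinant PDEs, all human except PDE6A (bovine). Each enzyme was given its appropriate cAMP or cGMP substrate at below 1/3 of its Km. IC50s are the mean of n = 3 or more. The selectivity ratio is the IC50 for the other PDE divided by the IC50 for PDE1B1 or PDE1A.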

[6] = Fraction unbound in Wistar Hannover rat brain at 1 mg/kg, sc measured at 2 hrs post dose by LC-MS/MS analysis; format: ADME, organism-based; conditions: in vivo
[7] = target: Muscarinic acetylcholine receptor M4 (Homo sapiens) (UniProt P08173); experiment: Inhibition of human muscarinic M4 receptor at 10 uM relative to control
[8] = target: Androgen receptor (Homo sapiens) (UniProt P10275); experiment: Inhibition of human Androgen receptor at 10 uM relative to control
[9] = target: High affinity choline transporter 1 (Homo sapiens) (UniProt Q9GZV3); experiment: Displacement of [3H]hemicholinium-3 from recombinant human Choline Transporter at 10 uM after 60 mins by scintillation counting analysis relative to control
Rattus norvegicus = species: Rattus norvegicus; experiment: Displacement of [3H]D888 from rat brain L-type calcium channel verapamil binding site at 10 uM after 30 mins by scintillation counting analysis relative to control
[10] = target: Cannabinoid receptor 2 (Homo sapiens) (UniProt P34972); experiment: Inhibition of human Cannabinoid CB2 receptor at 10 uM relative to control
[11] = target: Vasopressin V2 receptor (Homo sapiens) (UniProt P30518); experiment: Inhibition of human Vasopressin 2 receptor at 10 uM relative to control
[12] = target: 5-hydroxytryptamine receptor 2A (Homo sapiens) (UniProt P28223); experiment: Inhibition of human 5-HT2A receptor at 10 uM relative to control
[13] = target: 5-hydroxytryptamine receptor 3A (Homo sapiens) (UniProt P46098); experiment: Inhibition of human 5-HT3 receptor at 10 uM relative to control
[14] = target: Voltage-dependent N-type calcium channel subunit alpha-1B (Rattus norvegicus) (UniProt Q02294); experiment: Displacement of [125I]omega -conotoxin GVIA from rat brain N-type Calcium channel at 10 uM after 30 mins by scintillation counting analysis relative to control
[15] = target: Vascular endothelial growth factor receptor 1 (Homo sapiens) (UniProt P17948); experiment: Inhibition of recombinant human VEGFR1 using Ulight-TK peptide as substrate at 10 uM after 15 mins in presence of ATP by LANCE method relative to control
[16] = target: cAMP and cAMP-inhibited cGMP 3',5'-cyclic phosphodiesterase 10A (Homo sapiens, UniProt Q9Y233); experiment: Inhibition of full length recombinant human PDE10A1 using 3',5'-[3H]cAMP as substrate after 30 mins by scintillation proximity assay; method in brief: as §1
[17] = Ratio of drug uptake in cerebrospinal fluid to fraction unbound in plasma in Wistar Hannover rat at 1 mg/kg, sc measured at 1 hr post dose by LC-MS/MS analysis; format: ADME, organism-based, CSF/Plasma; conditions: in vivo
[18] = Drug uptake in Wistar Hannover rat cerebrospinal fluid at 1 mg/kg, sc measured at 0.5 hrs post dose by LC-MS/MS analysis; format: ADME, organism-based; conditions: read-out: Drug uptake
Method in brief: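 Rats were dosed subcutaneously at 1 mg/kg. CSF, plasma and brain were sampled at 0.5, 1, 2 and 4 h post dose and analysed for drug concentration. Values are means at each time point.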

[19] = target: Glucocorticoid receptor (Homo sapiens) (UniProt P04150); experiment: Inhibition of human glucocorticoid receptor at 10 uM relative to control
[20] = target: Adenosine receptor A1 (Homo sapiens) (UniProt P30542); experiment: Inhibition of human adenosine A1 receptor at 10 uM relative to control

Sequence of Vasopressin V2 receptor (Homo sapiens) (P30518 whole entry): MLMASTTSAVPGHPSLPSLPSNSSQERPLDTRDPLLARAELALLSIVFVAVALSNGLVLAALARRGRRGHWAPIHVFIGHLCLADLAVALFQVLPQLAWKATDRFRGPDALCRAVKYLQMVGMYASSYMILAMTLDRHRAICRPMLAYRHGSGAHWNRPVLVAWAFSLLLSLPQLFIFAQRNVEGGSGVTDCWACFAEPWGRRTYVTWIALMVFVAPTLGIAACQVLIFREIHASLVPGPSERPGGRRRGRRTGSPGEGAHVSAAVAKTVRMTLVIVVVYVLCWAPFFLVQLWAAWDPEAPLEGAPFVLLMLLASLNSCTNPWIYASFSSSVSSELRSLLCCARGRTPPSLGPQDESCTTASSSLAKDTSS
Sequence of Dual specificity calcium/calmodulin-dependent 3',5'-cyclic nucleotide phosphodiesterase 1C (Q14123 whole entry): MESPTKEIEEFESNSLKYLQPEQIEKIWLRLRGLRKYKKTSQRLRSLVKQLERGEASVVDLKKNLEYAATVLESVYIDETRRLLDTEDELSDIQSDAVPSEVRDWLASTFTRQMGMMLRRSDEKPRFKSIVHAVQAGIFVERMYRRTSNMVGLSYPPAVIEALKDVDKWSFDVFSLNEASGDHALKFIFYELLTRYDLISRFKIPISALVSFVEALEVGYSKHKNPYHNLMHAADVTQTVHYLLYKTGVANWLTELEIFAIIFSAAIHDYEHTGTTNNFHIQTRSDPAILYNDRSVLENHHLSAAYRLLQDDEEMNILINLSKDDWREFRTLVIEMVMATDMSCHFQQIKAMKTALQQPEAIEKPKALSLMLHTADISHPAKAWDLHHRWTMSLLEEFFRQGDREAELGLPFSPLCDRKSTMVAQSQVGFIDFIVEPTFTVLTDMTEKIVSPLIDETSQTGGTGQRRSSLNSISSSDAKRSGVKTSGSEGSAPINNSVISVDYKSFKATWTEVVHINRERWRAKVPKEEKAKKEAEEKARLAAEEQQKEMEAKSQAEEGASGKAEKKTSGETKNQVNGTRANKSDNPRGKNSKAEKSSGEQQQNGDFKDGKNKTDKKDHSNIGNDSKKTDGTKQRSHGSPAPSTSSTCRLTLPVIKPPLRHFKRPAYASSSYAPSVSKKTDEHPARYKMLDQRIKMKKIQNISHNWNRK
Sequence of cAMP and cAMP-inhibited cGMP 3',5'-cyclic phosphodiesterase 10A (Q9Y233 whole entry): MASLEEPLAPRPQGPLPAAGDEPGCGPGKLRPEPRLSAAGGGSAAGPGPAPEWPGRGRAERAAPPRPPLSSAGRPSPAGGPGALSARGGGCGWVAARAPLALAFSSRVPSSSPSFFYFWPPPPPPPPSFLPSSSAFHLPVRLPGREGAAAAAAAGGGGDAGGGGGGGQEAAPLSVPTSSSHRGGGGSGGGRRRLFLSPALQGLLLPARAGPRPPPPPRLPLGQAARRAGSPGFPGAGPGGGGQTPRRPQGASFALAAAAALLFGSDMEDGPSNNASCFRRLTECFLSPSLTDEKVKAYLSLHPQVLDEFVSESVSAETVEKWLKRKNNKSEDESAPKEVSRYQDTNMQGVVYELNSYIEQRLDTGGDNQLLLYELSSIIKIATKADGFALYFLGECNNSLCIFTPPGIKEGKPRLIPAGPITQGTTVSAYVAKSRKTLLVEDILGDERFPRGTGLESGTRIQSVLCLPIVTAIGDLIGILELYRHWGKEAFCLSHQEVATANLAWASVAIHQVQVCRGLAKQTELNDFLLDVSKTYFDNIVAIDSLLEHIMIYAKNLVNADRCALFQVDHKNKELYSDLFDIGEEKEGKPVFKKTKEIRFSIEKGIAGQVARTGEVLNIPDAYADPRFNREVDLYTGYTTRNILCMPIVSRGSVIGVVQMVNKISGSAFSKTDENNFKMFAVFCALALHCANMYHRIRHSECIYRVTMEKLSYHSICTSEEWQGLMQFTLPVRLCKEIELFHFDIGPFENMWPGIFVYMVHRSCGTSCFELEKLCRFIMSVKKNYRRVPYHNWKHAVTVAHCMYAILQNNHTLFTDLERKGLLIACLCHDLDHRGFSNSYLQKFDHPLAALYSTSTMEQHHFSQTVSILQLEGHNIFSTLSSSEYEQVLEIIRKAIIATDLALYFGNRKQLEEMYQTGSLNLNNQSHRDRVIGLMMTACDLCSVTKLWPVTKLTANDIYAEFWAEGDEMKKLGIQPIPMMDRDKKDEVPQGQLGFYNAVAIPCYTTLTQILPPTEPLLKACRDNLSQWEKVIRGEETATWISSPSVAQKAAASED
Sequence of Glucocorticoid receptor (Homo sapiens) (P04150 whole entry): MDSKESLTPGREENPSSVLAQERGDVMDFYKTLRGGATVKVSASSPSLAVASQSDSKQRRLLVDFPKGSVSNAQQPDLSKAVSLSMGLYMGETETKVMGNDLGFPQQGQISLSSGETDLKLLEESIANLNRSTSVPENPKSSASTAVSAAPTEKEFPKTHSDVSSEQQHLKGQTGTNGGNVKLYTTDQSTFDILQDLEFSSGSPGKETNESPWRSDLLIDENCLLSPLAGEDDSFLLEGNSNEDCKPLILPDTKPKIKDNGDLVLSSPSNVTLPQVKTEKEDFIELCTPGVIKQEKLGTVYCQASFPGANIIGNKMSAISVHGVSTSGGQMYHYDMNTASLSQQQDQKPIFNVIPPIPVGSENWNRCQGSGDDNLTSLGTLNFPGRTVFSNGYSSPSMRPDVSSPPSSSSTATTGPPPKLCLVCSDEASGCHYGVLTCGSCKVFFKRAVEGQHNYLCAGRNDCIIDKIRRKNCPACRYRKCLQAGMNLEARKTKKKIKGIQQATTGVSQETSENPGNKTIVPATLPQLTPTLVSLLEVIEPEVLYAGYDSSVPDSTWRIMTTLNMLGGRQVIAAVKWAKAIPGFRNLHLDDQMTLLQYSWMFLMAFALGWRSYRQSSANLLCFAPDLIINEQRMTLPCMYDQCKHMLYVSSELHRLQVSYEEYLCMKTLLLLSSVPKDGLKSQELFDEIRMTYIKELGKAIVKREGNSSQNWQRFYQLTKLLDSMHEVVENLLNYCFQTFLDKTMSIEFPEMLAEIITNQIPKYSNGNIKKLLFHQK
Sequence of High affinity cAMP-specific and IBMX-insensitive 3',5'-cyclic phosphodiesterase 8B (O95263 whole entry): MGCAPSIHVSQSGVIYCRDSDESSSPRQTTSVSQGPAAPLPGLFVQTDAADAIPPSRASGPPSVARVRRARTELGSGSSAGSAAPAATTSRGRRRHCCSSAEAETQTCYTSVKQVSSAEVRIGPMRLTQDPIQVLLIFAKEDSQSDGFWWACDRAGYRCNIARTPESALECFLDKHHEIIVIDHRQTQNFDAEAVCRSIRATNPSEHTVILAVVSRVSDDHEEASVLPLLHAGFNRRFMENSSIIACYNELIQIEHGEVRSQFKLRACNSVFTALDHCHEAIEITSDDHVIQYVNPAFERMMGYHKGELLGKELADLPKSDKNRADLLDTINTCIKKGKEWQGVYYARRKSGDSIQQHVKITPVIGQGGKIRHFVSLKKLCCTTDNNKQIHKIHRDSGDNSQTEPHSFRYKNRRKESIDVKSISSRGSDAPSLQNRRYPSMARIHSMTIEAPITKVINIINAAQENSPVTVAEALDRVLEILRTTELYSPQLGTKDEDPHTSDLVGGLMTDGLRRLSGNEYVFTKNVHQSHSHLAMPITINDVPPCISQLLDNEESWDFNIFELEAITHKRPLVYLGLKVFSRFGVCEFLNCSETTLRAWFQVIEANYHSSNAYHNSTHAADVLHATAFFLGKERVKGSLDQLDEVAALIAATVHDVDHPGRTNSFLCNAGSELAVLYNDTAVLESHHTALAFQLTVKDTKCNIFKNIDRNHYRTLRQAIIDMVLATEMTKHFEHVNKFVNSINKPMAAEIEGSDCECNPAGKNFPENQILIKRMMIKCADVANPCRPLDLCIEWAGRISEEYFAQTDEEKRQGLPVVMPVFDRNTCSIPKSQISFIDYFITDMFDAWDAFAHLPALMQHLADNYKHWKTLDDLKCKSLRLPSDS
Sequence of Cannabinoid receptor 2 (Homo sapiens) (P34972 whole entry): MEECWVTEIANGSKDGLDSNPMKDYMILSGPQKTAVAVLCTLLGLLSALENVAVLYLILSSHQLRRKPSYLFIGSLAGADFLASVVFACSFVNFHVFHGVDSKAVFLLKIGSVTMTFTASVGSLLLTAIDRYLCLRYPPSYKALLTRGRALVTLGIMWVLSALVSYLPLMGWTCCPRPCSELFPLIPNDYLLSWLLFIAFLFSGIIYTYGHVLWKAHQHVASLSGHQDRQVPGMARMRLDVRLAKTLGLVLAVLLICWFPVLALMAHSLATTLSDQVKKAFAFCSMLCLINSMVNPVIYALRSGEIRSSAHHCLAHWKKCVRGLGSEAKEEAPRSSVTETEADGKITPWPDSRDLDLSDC
Sequence of Androgen receptor (Homo sapiens) (P10275 whole entry): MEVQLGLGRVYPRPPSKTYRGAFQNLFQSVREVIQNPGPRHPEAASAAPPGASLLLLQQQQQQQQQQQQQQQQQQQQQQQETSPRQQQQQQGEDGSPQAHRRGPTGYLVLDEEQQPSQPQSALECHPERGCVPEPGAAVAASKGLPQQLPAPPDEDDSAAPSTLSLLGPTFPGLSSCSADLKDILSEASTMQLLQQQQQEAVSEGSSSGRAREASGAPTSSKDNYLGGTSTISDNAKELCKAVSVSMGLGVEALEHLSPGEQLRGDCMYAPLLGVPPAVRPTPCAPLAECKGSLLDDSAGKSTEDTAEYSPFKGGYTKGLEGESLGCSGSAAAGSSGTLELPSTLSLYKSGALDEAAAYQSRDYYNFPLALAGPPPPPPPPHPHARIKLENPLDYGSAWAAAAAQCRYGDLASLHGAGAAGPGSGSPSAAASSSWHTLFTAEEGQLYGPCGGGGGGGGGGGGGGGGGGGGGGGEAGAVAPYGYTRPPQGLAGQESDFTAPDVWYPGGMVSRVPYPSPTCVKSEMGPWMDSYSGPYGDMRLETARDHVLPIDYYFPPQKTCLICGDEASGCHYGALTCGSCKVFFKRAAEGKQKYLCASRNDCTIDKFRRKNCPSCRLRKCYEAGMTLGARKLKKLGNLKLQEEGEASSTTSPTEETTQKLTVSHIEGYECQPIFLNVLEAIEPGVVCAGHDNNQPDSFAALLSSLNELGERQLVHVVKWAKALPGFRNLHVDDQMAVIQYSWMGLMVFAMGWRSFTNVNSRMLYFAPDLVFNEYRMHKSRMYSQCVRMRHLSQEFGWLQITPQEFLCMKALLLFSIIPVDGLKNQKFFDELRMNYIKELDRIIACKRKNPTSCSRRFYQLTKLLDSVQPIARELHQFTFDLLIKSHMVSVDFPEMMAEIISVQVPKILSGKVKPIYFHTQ

**Q.** Which IC50 [1] does the source give for `COc1ccc2c(N[C@@H](C)Cc3cc(C)[nH]n3)ncnc2c1OC` here?
**A.** 0.038 µM

**Q.** What about the “Drug uptake(free)” value [2] of the same molecule?
**A.** Bld

**Q.** And the IC50 [3]?
**A.** 15.5 µM

**Q.** What about the fraction unbound [4] of the same molecule?
**A.** 0.25

**Q.** What about the inhibition [5] of the same molecule?
**A.** < 50%

**Q.** And the Ratio IC50 (Homo sapiens)?
**A.** 14600

**Q.** What about the “Drug uptake(free)” value [6] of the same molecule?
**A.** 2 nM

**Q.** And the inhibition [7]?
**A.** < 50%

**Q.** And the inhibition [8]?
**A.** < 50%

**Q.** What about the inhibition [9] of the same molecule?
**A.** < 50%

**Q.** And the inhibition (Rattus norvegicus)?
**A.** < 50%

**Q.** What about the inhibition [10] of the same molecule?
**A.** < 50%

**Q.** What about the inhibition [11] of the same molecule?
**A.** < 50%

**Q.** What about the inhibition [12] of the same molecule?
**A.** < 50%

**Q.** And the inhibition [13]?
**A.** < 50%

**Q.** And the inhibition [14]?
**A.** < 50%

**Q.** And the inhibition [15]?
**A.** < 50%

**Q.** And the IC50 [16]?
**A.** 0.409 µM

**Q.** And the Ratio [17]?
**A.** 0.13

**Q.** And the concentration at 0.5 h [18]?
**A.** 0.021 µM

**Q.** And the inhibition [19]?
**A.** < 50%

**Q.** What about the inhibition [20] of the same molecule?
**A.** < 50%
